Results taken from paper PMC7318068 (ACS Central Science, 2020).

What was measured:
MDA-MB-468 cells [1] = assay: Cell viability assay for combinatorial effect of AZ-82 and MK-FNE or MK-2206; format: cell-based; conditions: 72 hours
Halo-Akt3(wt) = Halo-Akt3(wt) (Homo sapiens, UniProt Q9Y243); format: cell-based; conditions: 5 μM
Halo-Akt3(C119S) = Halo-Akt3(C119S) (Homo sapiens, UniProt Q9Y243, C119S); format: cell-based; conditions: 5 μM, 48 h, then withdrawal
How it was run: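 HEK293T cells co-expressing the AktAR ratiometric-FRET reporter and Halo-Akt3(C119S) were exposed to test compound (5 μM) or DMSO for 24–48 h. They were then rinsed twice and recovered in drug-free media for 24 h. Akt kinase activity was imaged live by confocal ratiometric FRET with 458 nm argon-laser excitation at set times.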

[2] = test system: Akt3(T305)-phosphorylation; assay: Halo-Akt3 phospho-T305 levels by western blot and ELISA; format: cell-based; conditions: saturating doses
[3] = test system: T47D and T47D MK-2206-resistant cells; assay: Cell viability of T47D; format: cell-based; conditions: 72 h
MDA-MB-468 xenografts = assay: Drug efficacy test in MDA-MB-468 xenograft mouse model; format: in vivo, athymic nude mice; conditions: 200 mg/kg PO twice weekly
How it was run: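 Polyclonal MDA-MB-468 cells were injected into both flanks of female nude mice. From day 7, test compound (200 mg/kg) or vehicle DMSO was given by oral gavage twice weekly, 5 mice per group. Tumor volume was normalized to time zero and plotted against time. Growth rate was the linear-regression slope; groups were compared by two-tailed unpaired t-test.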

MDA-MB-468 cells [4] = assay: Drug effect persistence assay; format: cell-based; conditions: EC60 concentration 48 h, then 24 h recovery
Akt1, Akt2, Akt3 = conditions: cited from earlier work

Halo-Akt3(wt), sequence (Q9Y243 whole entry): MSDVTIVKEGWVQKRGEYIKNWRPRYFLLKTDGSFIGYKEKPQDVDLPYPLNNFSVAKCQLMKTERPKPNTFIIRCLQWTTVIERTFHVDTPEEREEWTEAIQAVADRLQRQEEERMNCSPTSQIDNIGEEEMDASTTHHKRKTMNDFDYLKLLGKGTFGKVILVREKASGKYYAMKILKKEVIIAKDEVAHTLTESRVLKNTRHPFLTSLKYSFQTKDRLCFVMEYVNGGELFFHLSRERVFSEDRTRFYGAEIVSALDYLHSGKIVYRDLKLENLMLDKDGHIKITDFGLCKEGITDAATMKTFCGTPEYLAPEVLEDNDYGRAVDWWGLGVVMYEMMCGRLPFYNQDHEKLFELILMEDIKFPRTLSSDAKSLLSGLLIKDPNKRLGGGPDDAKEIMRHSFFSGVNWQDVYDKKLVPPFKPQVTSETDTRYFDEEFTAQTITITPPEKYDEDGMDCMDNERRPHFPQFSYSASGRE
Halo-Akt3(C119S), sequence (Q9Y243 whole entry C119S): as the sequence (Q9Y243 whole entry) above, with C119S counted along it

Row | ratiometric-FRET signal (Akt activity) under treatment (Halo-Akt3(wt); 24 h, vs DMSO) | Akt3(wt) activity after 24 h withdrawal in drug-free media (Halo-Akt3(wt); 48 h, then withdrawal) | Akt3(C119S) activity after 24 h withdrawal in drug-free media (Halo-Akt3(C119S)) | Fold increase in resistance = EC50(MK-res)/EC50(wt) [3] [fold] | blood glucose levels (MDA-MB-468 xenografts; Day 21, 4 days after termination of dosing) | SMILES | effect on proliferation inhibition by MK-FNE or MK-2206 (MDA-MB-468 cells [1]) | Akt3(T305)-phosphorylation [2] | tumor-growth suppression overall (MDA-MB-468 xenografts; vs DMSO) [%] | slope (m) of fold change in tumor size vs day, linear regression (MDA-MB-468 xenografts; DMSO 0.0638 ± 0.0032) | regrowth after compound withdrawal (MDA-MB-468 cells [4]) | higher affinity for Akt1 than Akt3 (Akt1, Akt2, Akt3) [fold] | preference of Akt2 over Akt3 for binding (Akt1, Akt2, Akt3)
1 | – | – | – | – | – | CCCc1cc(C(=O)N[C@H](Cc2ccc(-c3cccc(OC(F)(F)F)c3)nc2)C(=O)N[C@@H]2CCNC2)sc1C [AZ82] | selectively promoted resistance to MK-FNE, but not MK-2206 | – | – | – | – | – | –
2 | suppressed the ratiometric-FRET signal | kinase activity was restored | recovery to normal activity levels | 5 | elevated relative to MK-FNE-treated mice | NC1(c2ccc(-c3nc4ccn5c(=O)[nH]nc5c4cc3-c3ccccc3)cc2)CCC1 [MK-2206] | – | fully suppressed | 14 | 0.0547 ± 0.0018 | statistically significant regrowth was observed | ~100 | around 10 fold
